For assay [1], the target named is T1, Epidermal growth factor receptor (Homo sapiens, UniProt P00533). Briefly: In vitro inhibitory activity against epidermal growth factor receptor.
In assay [2] the test system is NIH3T3. Put plainly: Inhibition of PDGF-induced c-fos mRNA expression in BALB/c 3T3 cells. Conditions: Mus musculus. It counts as functional, cell-based.
Assay [3] concerns the target Protein kinase C alpha type (Homo sapiens, UniProt P17252). Briefly: Inhibition of Protein kinase C alpha. The method in brief:
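Enzymes purified as previously reported. Compounds were dissolved in DMSO and diluted in buffer to a final assay DMSO of 1%. IC50 values are averages of at least three determinations.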

Assay [4] has as its target Proto-oncogene tyrosine-protein kinase Src (Homo sapiens, UniProt P12931). Briefly: Inhibition of tyrosine kinase c-Src. Put shortly: (§1)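 Enzyme purification and in vitro kinase assay as previously described. Compounds dissolved in DMSO and diluted in buffer to 1% DMSO final in the assay. IC50 values are averages of at least three determinations.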
The target of assay [5] is Tyrosine-protein kinase ABL (Homo sapiens, UniProt P00519+P42684). Briefly: Inhibition of tyrosine kinase v-Abl. It counts as protein assay. Put shortly: as §1
Assay [6] has as its target T1, Epidermal growth factor receptor. Put plainly: Inhibition of EGF-stimulated tyrosine phosphorylation in A431 cells expressing EGF-R.
Assay [7] relates to Balb/MK. Put plainly: Inhibition of proliferation of EGF-dependent BALB/MK cells. It counts as functional, cell-based. Conditions: Mus musculus.
In assay [8] the test system is NIH3T3. Put plainly: Inhibition of PDGF-stimulated tyrosine phosphorylation in BALB/c3T3 cells. Type of assay: functional, cell-based. The settings on record: Mus musculus. Put shortly: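 Total cellular tyrosine phosphorylation was stimulated with PDGF in BALB/c 3T3 cells and read by microtiter ELISA. Results are reported as IC50 in µM.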

Some results are limits rather than exact numbers.

Proto-oncogene tyrosine-protein kinase Src, sequence (P12931 2-536 limits assumed): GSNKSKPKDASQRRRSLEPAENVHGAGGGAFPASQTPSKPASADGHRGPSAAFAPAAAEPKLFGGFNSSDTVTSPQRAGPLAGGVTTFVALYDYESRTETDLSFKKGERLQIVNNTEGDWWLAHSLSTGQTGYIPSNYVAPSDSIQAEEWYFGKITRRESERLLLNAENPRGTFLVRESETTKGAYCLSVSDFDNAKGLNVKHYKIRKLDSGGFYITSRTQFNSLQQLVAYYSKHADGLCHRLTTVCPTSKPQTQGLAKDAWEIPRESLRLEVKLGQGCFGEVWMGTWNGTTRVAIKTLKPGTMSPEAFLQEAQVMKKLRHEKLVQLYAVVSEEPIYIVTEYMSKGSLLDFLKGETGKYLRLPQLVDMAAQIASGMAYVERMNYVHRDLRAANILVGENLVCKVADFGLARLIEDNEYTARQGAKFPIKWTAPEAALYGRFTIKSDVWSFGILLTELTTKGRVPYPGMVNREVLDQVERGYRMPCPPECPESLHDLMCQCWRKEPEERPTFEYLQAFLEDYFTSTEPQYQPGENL
T1 sequence (P00533 whole entry): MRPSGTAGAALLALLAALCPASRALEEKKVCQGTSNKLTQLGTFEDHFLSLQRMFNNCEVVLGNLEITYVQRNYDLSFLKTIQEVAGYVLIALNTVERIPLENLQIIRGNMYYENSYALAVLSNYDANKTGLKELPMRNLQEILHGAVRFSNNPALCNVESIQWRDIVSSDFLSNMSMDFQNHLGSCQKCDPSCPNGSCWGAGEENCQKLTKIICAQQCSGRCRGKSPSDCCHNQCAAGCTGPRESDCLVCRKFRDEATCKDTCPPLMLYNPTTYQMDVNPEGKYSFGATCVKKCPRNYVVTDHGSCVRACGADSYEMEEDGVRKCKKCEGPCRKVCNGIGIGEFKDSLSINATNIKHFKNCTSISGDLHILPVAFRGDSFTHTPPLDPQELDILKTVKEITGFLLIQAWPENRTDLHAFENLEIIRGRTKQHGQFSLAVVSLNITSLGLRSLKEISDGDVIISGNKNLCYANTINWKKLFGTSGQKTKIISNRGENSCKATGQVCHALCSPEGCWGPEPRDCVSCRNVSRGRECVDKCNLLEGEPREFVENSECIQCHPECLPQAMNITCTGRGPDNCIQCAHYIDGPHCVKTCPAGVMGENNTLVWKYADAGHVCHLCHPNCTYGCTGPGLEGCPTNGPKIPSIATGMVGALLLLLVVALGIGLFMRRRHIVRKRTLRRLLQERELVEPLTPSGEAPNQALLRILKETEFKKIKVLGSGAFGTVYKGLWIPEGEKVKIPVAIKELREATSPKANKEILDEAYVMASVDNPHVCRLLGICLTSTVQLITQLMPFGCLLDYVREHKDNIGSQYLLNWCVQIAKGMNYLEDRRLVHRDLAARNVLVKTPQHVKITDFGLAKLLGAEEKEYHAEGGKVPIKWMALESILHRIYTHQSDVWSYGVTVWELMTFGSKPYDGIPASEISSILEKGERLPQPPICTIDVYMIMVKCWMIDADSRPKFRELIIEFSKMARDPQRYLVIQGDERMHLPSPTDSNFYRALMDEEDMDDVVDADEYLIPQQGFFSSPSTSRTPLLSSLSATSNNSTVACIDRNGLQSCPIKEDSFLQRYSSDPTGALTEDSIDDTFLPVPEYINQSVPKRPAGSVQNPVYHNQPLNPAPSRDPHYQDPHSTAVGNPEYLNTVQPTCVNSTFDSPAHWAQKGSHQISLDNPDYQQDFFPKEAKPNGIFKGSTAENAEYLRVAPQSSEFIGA

`Cc1[nH]c2ncnc(Nc3cccc(C(F)(F)F)c3)c2c1C` displayed an IC50 in assay [1] of 1.9 µM.
With `Cc1[nH]c2ncnc(Nc3cccc(Cl)c3)c2c1C`, the IC50 in assay [2] is over 100 µM; in assay [3], over 100 µM; in assay [4] it was over 100 µM; in assay [5] it was 40.5 µM.
On to `Clc1cccc(Nc2ncnc3[nH]c4ccccc4c23)c1`, for which the IC50 in assay [6] is 0.12 µM; in assay [7], 0.47 µM; in assay [2], over 100 µM; in assay [1] it was 0.006 µM; in assay [3], over 100 µM; in assay [4], over 100 µM. For the same compound, the IC50 in assay [5] amounted to 30 µM.
On to `Cc1cccc(Nc2ncnc3[nH]c(C)c(C)c23)c1`, for which the IC50 in assay [6] is over 100 µM; in assay [7], 7.2 µM; in assay [3] it was over 100 µM; in assay [4] it was over 100 µM; in assay [5], 5.3 µM.
As to `Cc1cccc(Nc2ncnc3[nH]c4c(c23)CCCC4)c1`, the IC50 was over 100 µM in assay [6]; over 50 µM in assay [7]; over 10 µM in assay [8]; over 100 µM in assay [3]; over 100 µM in assay [4]; over 100 µM in assay [5].
For `Clc1cccc(Nc2ncnc3[nH]c(-c4ccccc4)c(-c4ccccc4)c23)c1`, the IC50 was over 50 µM in assay [7], over 10 µM in assay [8], over 100 µM in assay [4] and over 100 µM in assay [5].
Compound `Cc1ccc(Nc2ncnc3[nH]c(C)c(C)c23)cc1` displayed an IC50 in assay [1] of 2.1 µM.
`Cc1[nH]c2ncnc(Nc3cccc(F)c3)c2c1C`: the IC50 in assay [6] is over 100 µM; in assay [7], 29.9 µM; in assay [3], over 100 µM; in assay [4], over 100 µM; in assay [5] it was 99 µM.
For the compound `Cc1[nH]c2ncnc(Nc3cccc(Cl)c3)c2c1-c1ccccc1`, the IC50 is 6 µM in assay [6]; 38.3 µM in assay [7]; 0.23 µM in assay [1]; over 100 µM in assay [4]; over 100 µM in assay [5].
`CCc1ccc(Nc2ncnc3[nH]c(C)c(C)c23)cc1` displayed an IC50 in assay [1] of 77.5 µM.
On the same count and under the same terms, the same measure for `CCc1ccccc1Nc1ncnc2[nH]c(C)c(C)c12`: over 100 µM.
As for `Cc1c(-c2ccccc2)[nH]c2ncnc(Nc3cccc(Cl)c3)c12`, the IC50 was 6 µM in assay [6]; over 50 µM in assay [7]; over 10 µM in assay [8]; 0.01 µM in assay [1]; over 100 µM in assay [3]; over 100 µM in assay [4]. In assay [5], this compound had a half-maximal inhibitory concentration (IC50) of over 100 µM.
In the case of `Cc1[nH]c2ncnc(NC3CCCCC3)c2c1C`, the midpoint of inhibition in assay [1], the IC50, lay at 6.92 µM.
Same read-out and setting: for `Cc1[nH]c2ncnc(NCc3ccccc3)c2c1C` the value was 1.08 µM.
Compound `Cc1[nH]c2ncnc(Nc3cccc(C(=O)O)c3)c2c1C` gave an IC50 in assay [1] of 16.3 µM.
Same read-out and setting: for `COc1cccc(Nc2ncnc3[nH]c4c(c23)CCCC4)c1` the value was 0.86 µM.
Turning to `c1ccc(Nc2ncnc3[nH]c4c(c23)CCCC4)cc1`, the IC50 in assay [8] was over 10 µM; in assay [3], over 100 µM; in assay [4], over 100 µM; in assay [5] it was over 100 µM.
For `Oc1cccc(Nc2ncnc3[nH]c4c(c23)CCCC4)c1`, half-maximal inhibition in assay [1] (IC50) required 0.42 µM.
For `Brc1cccc(Nc2ncnc3[nH]c4c(c23)CCCC4)c1`, the IC50 in assay [6] is 0.4 µM; in assay [7], 1.4 µM; in assay [8], over 10 µM; in assay [2], over 100 µM; in assay [3], over 100 µM; in assay [4], over 100 µM. This compound came in with an IC50 in assay [5] of over 100 µM.
In turn, `Cc1[nH]c2ncnc(Nc3ccc(Cl)cc3)c2c1C` yielded an IC50 in assay [1] of over 50 µM.
The same measure, in the same setting: the same measure for `CCOC(=O)c1cccc(Nc2ncnc3[nH]c(C)c(C)c23)c1`: over 100 µM; for `CCc1ccc(Nc2ncnc3[nH]c4c(c23)CCCC4)cc1`: over 50 µM.
The same measure, in the same setting: for `COc1cccc(Nc2ncnc3[nH]c(C)c(C)c23)c1` the value was 1.2 µM; for `Cc1nc(Nc2cccc(Cl)c2)c2c(C)c(C)[nH]c2n1`, over 100 µM.
On the same count and under the same terms, the same measure for `Cc1[nH]c2ncnc(Nc3ccccc3Cl)c2c1C`: 75.1 µM; for `O=C(O)c1cccc(Nc2ncnc3[nH]c4c(c23)CCCC4)c1`: 25.7 µM.
`Cc1[nH]c2ncnc(Nc3cccc(Br)c3)c2c1C`: the half-maximal inhibitory concentration (IC50) in assay [6] is 1.5 µM; in assay [7], 1.4 µM; in assay [8], over 10 µM; in assay [2], over 100 µM; in assay [3] it was over 100 µM; in assay [4], over 100 µM. The same compound displayed an IC50 in assay [5] of 2.3 µM.
As for `Cc1[nH]c2ncnc(Nc3cccc(O)c3)c2c1C`, the IC50 in assay [1] was 1.25 µM.
Consider `Cc1[nH]c2ncnc(Nc3ccccc3)c2c1C`, for which the IC50 in assay [8] was over 10 µM; in assay [3] it was 75 µM; in assay [4] it was over 100 µM.
Turning to `Clc1cccc(Nc2ncnc3[nH]c4c(c23)CCCC4)c1`, the IC50 in assay [7] is 0.98 µM; in assay [8], over 10 µM; in assay [2], over 100 µM; in assay [3], over 100 µM; in assay [4], over 100 µM; in assay [5], over 100 µM.
`Cc1[nH]c2ncnc(Nc3cccc(C#N)c3)c2c1C`: in assay [1], the IC50 stood at 0.2 µM.
Still for that read-out and setting: for `Cc1[nH]c2ncnc(Oc3cccc(Cl)c3)c2c1C` the value was 2.5 µM; for `Cc1[nH]c2ncnc(N(C)c3cccc(Cl)c3)c2c1C`, 0.5 µM.

In general, IC50 refers to the midpoint of a concentration-inhibition curve. A high value points to weaker potency.

(Values after ChEMBL document CHEMBL1129072, “4-(Phenylamino)pyrrolopyrimidines: potent and selective, ATP site directed inhibitors of the EGF-receptor protein tyrosine kinase” (J Med Chem, 1996).)
